Paper PMC5697452 (ACS Chemical Biology, 2017)
Entries after “also recorded” stand apart in the source; their conditions may differ.

Legend:
proMMP-9 [1] = biological target: T1, proMMP-9 (Homo sapiens, UniProt P14780); assay: Tryptophan fluorescence blue-shift binding assay with proMMP-9
proMMP-9/MMP-2PEX = assay: Tryptophan fluorescence binding assay with chimera proMMP-9/MMP-2PEX; set-up: species or system human; settings: chimera with MMP-2 PEX domain, 0.5 μM
In short: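 Purified recombinant chimera (0.5 μM) was titrated with test compound in TNC buffer (50 mM Tris-HCl, 10 mM CaCl2, pH 7.5). A buffer-only addition served as the protein stability control. After each addition the sample was stirred 1 min at RT, excited at 280 nm, and scanned 300–425 nm, averaging three scans. Kd was fitted to ΔF/ΔFMax, where ΔF is the emission shift in nm.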

proMMP-9 [2] = biological target: T1, proMMP-9; assay: Saturated transfer difference; type: binding; settings: compound:protein 38:1 (300 µM:8 µM), 4 °C
proMMP-2 = biological target: T2, proMMP-2 (Homo sapiens, UniProt P08253); assay: Saturated transfer difference; type: binding; settings: compound:protein 38:1 (300 µM:8 µM), 4 °C
T2 sequence (P08253 30-660 limits assumed): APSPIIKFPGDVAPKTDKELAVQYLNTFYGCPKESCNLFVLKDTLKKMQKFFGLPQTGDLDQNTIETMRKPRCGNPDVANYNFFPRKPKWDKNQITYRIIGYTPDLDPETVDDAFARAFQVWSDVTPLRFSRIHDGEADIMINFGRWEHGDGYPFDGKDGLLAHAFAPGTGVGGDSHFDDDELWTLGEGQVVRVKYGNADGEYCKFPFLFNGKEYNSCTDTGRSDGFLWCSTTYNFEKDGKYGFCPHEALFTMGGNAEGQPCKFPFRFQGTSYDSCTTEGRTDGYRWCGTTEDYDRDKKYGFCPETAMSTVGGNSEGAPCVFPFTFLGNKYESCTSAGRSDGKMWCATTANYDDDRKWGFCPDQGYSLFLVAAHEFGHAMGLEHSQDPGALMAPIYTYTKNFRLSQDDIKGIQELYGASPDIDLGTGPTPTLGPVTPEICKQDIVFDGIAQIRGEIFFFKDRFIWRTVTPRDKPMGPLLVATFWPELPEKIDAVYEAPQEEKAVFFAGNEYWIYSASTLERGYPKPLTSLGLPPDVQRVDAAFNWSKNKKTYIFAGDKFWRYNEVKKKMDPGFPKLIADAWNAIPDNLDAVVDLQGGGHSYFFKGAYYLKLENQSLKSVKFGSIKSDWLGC

APMA-activated MMP-9 = APMA-activated MMP-9 (Homo sapiens, UniProt P14780); assay: Fluorogenic peptide assay of MMP-9 catalytic activity; type: biochemical; settings: 10 μM fluorogenic peptide, 2 h; for inhibition of MMP-9 catalytic activity: 50 μM compound
In short: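 Recombinant proMMP-9 was activated overnight at 37 °C in TNC buffer with 1 mM APMA. […] Fluorescence (ex 320/em 405 nm) was read every 10 min over 2 h.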

COS-1 cells = assay: MTT cell viability, COS-1 cells; type: cell-based, monkey; settings: 24 h
In short: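 COS-1 cells stably expressing vector control or proMMP-9 cDNA were treated 24 h with DMSO, 50 μM compound, or 100 nM staurosporine (positive control for acute toxicity). Viability was assessed by MTT.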

[3] = test system: HT1080 fibrosarcoma cells; assay: Chronic toxicity in HT1080 fibrosarcoma cells; type: cell-based, human; settings: 100 μM, retreated every 3 days for 9 days; data not shown
In short: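 HT1080 cells were cultured in complete medium with or without compound, with medium and compound replaced repeatedly over 9 days. Viability was measured daily by MTT: 4 h at 37 °C, then formazan solubilised and absorbance read at 570 nm.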

[4] = test system: HT1080 fibrosarcoma cells; assay: Two-dimensional dot migration assay, HT1080 cells; type: cell-based, human; settings: 50 µM, relative to control groups
[5] = test system: proMMP-2 expressing COS-1 cells; assay: Two-dimensional dot migration assay, COS-1 cells expressing proMMP-2; type: cell-based, monkey; settings: 50 μM
In short: (§1)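 COS-1 cells expressed vector pQCXIP, proMMP-2, proMMP-9 or proMMP-14 (polyethylenimine transfection, 48 h at 37 °C); expression was checked by immunoblot of lysates and serum-free medium. Cells were mixed 1:1 with neutralized type I collagen (3 mg/mL) on ice, and 1 μL dots (1 × 10^7 cells/mL) were set. Dots were covered with complete medium ± 50 μM compound for 18 h, then fixed and DAPI-stained, and migrated cells were counted.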

[6] = test system: proMMP-14 expressing COS-1 cells; assay: Two-dimensional dot migration assay, COS-1 cells expressing proMMP-14; type: cell-based, monkey; settings: 50 μM
In short: as §1

[7] = test system: EGFR, AKT, Erk1/2, Src, FAK, PAX phosphorylation; assay: Immunoblot of downstream signaling phosphorylation in HT1080 cells; type: cell-based, human; settings: 50 μM
In short: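 HT1080 cells transiently expressing Myc-tagged MMP-9 were treated with 50 μM compound. Lysates were run on 10% SDS-PAGE and immunoblotted for phospho-Src Tyr418, phospho-FAK Tyr576/577 and phospho-PAX Tyr118.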

HT1080 cells [8] = assay: Immunofluorescence of HT1080 cells; type: cell-based, human; settings: for MMP-9 cell surface localization: 50 μM; for formation of FAK and PAX adhesion junctions: 50 μM overnight
In short: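 HT1080 cells were fixed in 4% paraformaldehyde/PBS and blocked in 5% BSA/PBS. Staining used anti-MMP-9 (anti-rabbit Alexa 488) with anti-α4 and/or anti-β1 integrin (anti-mouse Alexa 568), or anti-p-FAK Tyr576/577 (Alexa 568) and anti-p-PAX Tyr118 (Alexa 488). Nuclei were counterstained with DAPI, and images were taken by two-photon laser-scanning confocal microscopy.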

[9] = test system: EGFR-CD44 and EGFR-β1 integrin; assay: Co-immunoprecipitation of endogenous EGFR in HT1080 cells; type: cell-based, human; settings: 50 μM
HT1080 cells [10] = assay: Cellular adhesion assay on collagen or fibronectin; type: cell-based, human; settings: 30 min at 37 °C
In short: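 HT1080 cells seeded in 96-well plates coated with a thin layer of collagen or fibronectin (5 μg/mL in PBS). Cells were held 30 min at 37 °C with test compound. Wells were then washed and the cells fixed in 4% paraformaldehyde and stained with DAPI. Adherent cells were imaged and counted automatically.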

[11] = test system: HT1080 cells on chicken embryo CAM; assay: Chorioallantoic membrane; type: in vivo; settings: final concentration estimated 0.5 μM, 4-day incubation, vs DMSO and 1f
In short: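 Fertilized white chicken eggs were incubated 3 days at 37 °C and 70% humidity, then cultured ex ovo in Petri dishes. HT1080 cells adsorbed onto a gelatin sponge were implanted on the CAM. Compound was added from a 100 μM stock (estimated final 0.5 μM); DMSO served as control. Blood vessels surrounding the sponge were counted on day 4 at 37 °C.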

[12] = test system: HT1080 cells on chicken embryo CAM; assay: Chorioallantoic membrane; type: in vivo; settings: final concentration estimated 0.5 μM, 7-day incubation, vs DMSO and 1f
In short: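 Ex ovo chick embryos were inoculated at day 10 with pretreated GFP-expressing HT1080 cells in a 3 mg/mL collagen solution seeded atop the CAM. Compound was added from a 100 μM stock (estimated final 0.5 μM), with DMSO control. After 7 days at 37 °C, CAM segments were formalin-fixed, OCT-embedded, cut at 6 μm and H&E stained. GFP+ cells were scored by fluorescence microscopy.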

[13] = test system: proMMP-9-mediated cancer cell migration; settings: in vitro; cited from earlier work
MMP-9 = settings: cited from earlier work
closely related MMPs = settings: cited from earlier work
cancer metastasis = settings: in vivo mouse xenograft model; cited from earlier work

T1 sequence (P14780 20-707 limits assumed): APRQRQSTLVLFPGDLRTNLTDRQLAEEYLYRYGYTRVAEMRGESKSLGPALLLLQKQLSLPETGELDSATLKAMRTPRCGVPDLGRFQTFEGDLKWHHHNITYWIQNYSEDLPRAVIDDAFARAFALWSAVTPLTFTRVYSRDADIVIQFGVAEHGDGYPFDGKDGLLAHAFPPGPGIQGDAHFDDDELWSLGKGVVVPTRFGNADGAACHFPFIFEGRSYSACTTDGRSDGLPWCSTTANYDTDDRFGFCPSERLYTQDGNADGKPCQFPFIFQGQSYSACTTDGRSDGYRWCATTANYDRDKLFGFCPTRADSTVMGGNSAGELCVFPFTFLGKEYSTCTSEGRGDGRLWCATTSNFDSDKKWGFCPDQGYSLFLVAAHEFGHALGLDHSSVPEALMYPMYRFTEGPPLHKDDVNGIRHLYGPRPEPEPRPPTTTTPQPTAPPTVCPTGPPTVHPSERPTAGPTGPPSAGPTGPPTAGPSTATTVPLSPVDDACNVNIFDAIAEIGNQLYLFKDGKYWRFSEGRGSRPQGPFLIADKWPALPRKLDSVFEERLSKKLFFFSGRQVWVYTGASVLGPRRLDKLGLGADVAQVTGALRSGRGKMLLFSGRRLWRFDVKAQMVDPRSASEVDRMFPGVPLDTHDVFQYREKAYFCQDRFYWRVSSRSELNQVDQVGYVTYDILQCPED
Sequence of APMA-activated MMP-9 (P14780 107-707 limits assumed): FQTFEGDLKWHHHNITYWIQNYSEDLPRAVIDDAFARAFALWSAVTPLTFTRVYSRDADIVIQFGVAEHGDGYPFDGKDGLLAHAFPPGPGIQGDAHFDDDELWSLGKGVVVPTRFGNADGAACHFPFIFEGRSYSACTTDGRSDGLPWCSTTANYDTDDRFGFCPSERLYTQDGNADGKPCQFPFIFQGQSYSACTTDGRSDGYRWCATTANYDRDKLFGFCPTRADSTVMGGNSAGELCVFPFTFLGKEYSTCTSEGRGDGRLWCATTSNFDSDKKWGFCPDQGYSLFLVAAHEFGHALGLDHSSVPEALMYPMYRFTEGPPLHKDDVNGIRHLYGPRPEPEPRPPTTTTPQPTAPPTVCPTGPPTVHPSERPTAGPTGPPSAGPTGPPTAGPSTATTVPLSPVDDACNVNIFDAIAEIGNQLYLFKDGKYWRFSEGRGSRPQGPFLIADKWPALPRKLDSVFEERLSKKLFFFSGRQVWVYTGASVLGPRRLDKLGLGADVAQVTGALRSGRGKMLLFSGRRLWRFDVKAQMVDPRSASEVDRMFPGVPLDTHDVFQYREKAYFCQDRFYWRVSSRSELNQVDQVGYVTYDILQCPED

O=C(CCCSc1nc2c(c(=O)[nH]1)CCCC2)Nc1ccc(F)cc1 [Compound 3c, N-(4-Fluorophenyl)-4-(4-oxo-3,4,5,6,7,8-hexahydroquinazolin-2-ylthio)butanamide]
binding affinity relative to parent compound 1a (proMMP-9 [1]; Kd comparison): four times tighter
maximal λMax shift (proMMP-9 [1]; after treatment with 25 μM inhibitor, ex 280 nm): 9 nm
Kd (proMMP-9 [1]; tryptophan fluorescence, purified recombinant proMMP-9 0.5 μM, TNC buffer pH 7.5): 320 nM
shift in tryptophan fluorescence upon titration (proMMP-9/MMP-2PEX): no shift in fluorescence was observed
STD NMR peaks (proMMP-9 [2]): STD peaks were observed in the presence of proMMP-9
STD NMR peaks (proMMP-2): not in the presence of proMMP-2
inhibition of MMP-9 catalytic activity (APMA-activated MMP-9): No inhibition of the catalytic activity was observed
decrease in cell growth (COS-1 cells; 50 μM, nonstatistically significant): 8%
cell death (chronic toxicity) [3]: No cell death was observed
inhibition of migration [4]: the same inhibition potency was observed
inhibition of proMMP-2 mediated cell migration [5]: lack of inhibition
inhibition of proMMP-14 mediated cell migration [6]: lack of inhibition
phosphorylation of Src Tyr418 and downstream FAK Tyr576/577 and PAX Tyr118 [7]: reduced Src^Tyr418 phosphorylation
MMP-9 cell surface localization (HT1080 cells [8]): loss of MMP-9 from the cell surface
formation of FAK and PAX adhesion junctions (HT1080 cells [8]): decrease in the formation of FAK and PAX adhesion junctions
interaction between EGFR-CD44 and EGFR-β1 integrin [9]: Decreased interaction between EGFR-CD44 and EGFR-β1 integrin
cell adhesion to collagen or fibronectin (HT1080 cells [10]; 50 µM): inhibited cellular adhesion
angiogenic potential of HT1080 cells (neovascularization) [11]: reduces angiogenesis; also recorded: significantly reduced the angiogenic potential
invasion of CAM tissue by HT1080 cells [12]: blocks cancer cell invasion of the basement membrane; also recorded: reduced invasion of CAM tissue

CN[C@@H]1C[C@H]2O[C@@](C)([C@@H]1OC)n1c3ccccc3c3c4c(c5c6ccccc6n2c5c31)C(=O)NC4 [STS, staurosporine, reference compound]
cell death (COS-1 cells; 100 nM, positive control): Significant cell death

CNC(=O)[C@@H](NC(=O)[C@H](CC(C)C)[C@H](O)C(=O)NO)C(C)(C)C [Marimastat, reference compound]
substrate cleavage by activated MMP-9 (APMA-activated MMP-9; 250 nM Marimastat): no substrate cleavage was observed
formation of focal adhesion contact sites (HT1080 cells [8]; 80 nM marimastat): did not prevent the formation of focal adhesion contact sites
cell adhesion to collagen or fibronectin (HT1080 cells [10]; 80 nM Marimastat): no observable effect on cell attachment

CCCc1cc(=O)nc(SCC(=O)Nc2ccc(OC(F)F)cc2)[nH]1 [Compound 1a, N-(4-Difluoromethoxyphenyl)-2-(4-oxo-6-propyl-1,4-dihydropyrimidin-2-ylthio)acetamide]
inhibition of MMP-9 catalytic activity (APMA-activated MMP-9): No inhibition of the catalytic activity was observed
inhibition of migration [4]: the same inhibition potency was observed
phosphorylation of Src Tyr418 and downstream FAK Tyr576/577 and PAX Tyr118 [7]: reduced Src^Tyr418 phosphorylation
MMP-9 cell surface localization (HT1080 cells [8]): loss of MMP-9 from the cell surface
formation of FAK and PAX adhesion junctions (HT1080 cells [8]): decrease in the formation of FAK and PAX adhesion junctions
cell adhesion to collagen or fibronectin (HT1080 cells [10]; 50 µM): inhibited cellular adhesion
angiogenic potential of HT1080 cells (neovascularization) [11]: significantly reduced the angiogenic potential
invasion of CAM tissue by HT1080 cells [12]: reduced invasion of CAM tissue
proMMP-9-mediated cancer cell migration and proliferation [13]: inhibited proMMP-9-mediated cancer cell migration and proliferation
inhibition of MMP-9 enzymatic activity (MMP-9): did not inhibit MMP-9 enzymatic activity
binding to closely related MMPs (closely related MMPs): does not bind to closely related MMPs
cancer metastasis (cancer metastasis): effectively prevented cancer metastasis
